Experimental data as given in ChEMBL document CHEMBL1145315, “Synthesis and hypoxic-cytotoxic activity of some 3-amino-1,2,4-benzotriazine-1,4-dioxide derivatives” (Bioorg Med Chem Lett, 2006).
pIC50: −log10 of the molar value. Activity calls are given as the source filed them. The calls are words filed in the database; no cut-off is given here.

Columns and labels:
[1] = test system: MOLT-4; test: Reduction of mitochondrial membrane potential in human Molt4 cells after 12 hrs at 2 uM; type: functional, cell-based
Outline: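 Cells were treated with 2.0 μM compound for 12 h in hypoxia and then stained with JC-1. Flow cytometry read depolarization as a rise in the green:red fluorescence ratio. Values are means ± SD from three separate experiments, each run in triplicate.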

[2] = test system: HepG2; test: Cytotoxicity against human HepG2 cells after 48 hrs by MTT assay; type: functional, cell-based; conditions: HepG2, 48 h
Outline: (§1)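 Cells were exposed in hypoxia for 48 h with tirapazamine as the reference drug. Growth was read by MTT assay and IC50 was calculated by the LOGIT method.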

[3] = test system: HL-60; test: Ratio of cytotoxicity against human HL60 cells in normoxia to hypoxia after 48 hrs; type: functional, cell-based; conditions: HL-60, 48 h
[4] = test system: MOLT-4; test: Ratio of cytotoxicity against human Molt4 cells in normoxia to hypoxia after 48 hrs; type: functional, cell-based; conditions: MOLT-4, 48 h
[5] = test system: K562; test: Cytotoxicity against human K562 cells after 48 hrs by MTT assay; type: functional, cell-based; conditions: K562, 48 h; outline: as §1
[6] = test system: MOLT-4; test: Cytotoxicity against human Molt4 cells in hypoxia after 48 hrs; type: functional, cell-based; conditions: MOLT-4, 48 h
Outline: (§2)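 Cells were exposed for 48 h in either normoxia or hypoxia. IC50 was determined separately under each oxygen condition.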

[7] = test system: HL-60; test: Cytotoxicity against human HL60 cells after 48 hrs by MTT assay; type: functional, cell-based; conditions: HL-60, 48 h; outline: as §1
[8] = test system: HL-60; test: Cytotoxicity against human HL60 cells in hypoxia after 48 hrs; type: functional, cell-based; conditions: HL-60, 48 h; outline: as §2
[9] = test system: MOLT-4; test: Increase in p53 level in human Molt4 cells in hypoxia after 24 hrs at 2 uM; type: functional, cell-based
Outline: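 Cells were exposed to 2.0 μM compound for 24 h in hypoxia, and p53 protein was measured by Western blot. The experiment was repeated three times.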

[10] = test system: MOLT-4; test: Cytotoxicity against human Molt4 cells in normoxia after 48 hrs; type: functional, cell-based; conditions: MOLT-4, 48 h; outline: as §2
[11] = test system: MOLT-4; test: Cytotoxicity against human Molt4 cells after 48 hrs by MTT assay; type: functional, cell-based; conditions: MOLT-4, 48 h; outline: as §1
[12] = test system: MOLT-4; test: Induction of apoptosis in human Molt4 cells after 24 hrs at 2 uM; type: functional
Outline: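 Cells were cultured in complete medium under 3% O2 with 2.0 μM compound for 24 h, alongside an untreated control. Lysed nuclei were stained with propidium iodide, and DNA content was analysed by flow cytometry on 20,000 events per test, scoring the apoptotic fraction. The experiment was done three times.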

[13] = test system: HL-60; test: Cytotoxicity against human HL60 cells in normoxia after 48 hrs; type: functional, cell-based; conditions: HL-60, 48 h; outline: as §2
[14] = test system: PC-3; test: Cytotoxicity against human PC3 cells after 48 hrs by MTT assay; type: functional, cell-based; conditions: PC-3, 48 h; outline: as §1

Structure (SMILES)	Activity [1]	pIC50 [2]	IC50 ratio [3]	IC50 ratio [4]	pIC50 [5]	pIC50 [6]	pIC50 [7]	pIC50 [8]	Activity [9]	pIC50 [10]	pIC50 [11]	Activity [12] [%]	pIC50 [13]	pIC50 [14]
COc1ccc(Nc2n[n+]([O-])c3ccccc3[n+]2[O-])cc1	Active	5.00	7.56	8.67	5.54	6.22	6.05	6.05	Active	5.28	6.22	45	5.17	4.92
CCN(CC)c1n[n+]([O-])c2ccccc2[n+]1[O-]	–	< 3.97	–	–	< 4.26	–	< 4.31	–	–	–	< 4.75	–	–	< 3.97
Nc1ccccc1Nc1n[n+]([O-])c2ccccc2[n+]1[O-]	–	4.76	–	–	4.97	–	5.08	–	–	–	5.64	–	–	4.79
CCCCCCCCNc1n[n+]([O-])c2ccccc2[n+]1[O-]	–	4.76	–	–	5.33	–	5.14	–	–	–	5.31	–	–	4.74
[O-][n+]1nc(NCc2ccccc2Cl)[n+]([O-])c2ccccc21	–	5.01	–	–	5.66	–	5.24	–	–	–	5.64	–	–	4.97
CCNc1n[n+]([O-])c2ccccc2[n+]1[O-]	–	4.87	–	–	5.35	–	5.05	–	–	–	5.48	–	–	4.88
Cc1ccc(Nc2n[n+]([O-])c3ccccc3[n+]2[O-])cc1	–	4.97	–	–	5.60	–	5.82	–	–	–	5.96	–	–	4.99
C=CCNc1n[n+]([O-])c2ccccc2[n+]1[O-]	–	< 4.25	–	–	4.95	–	4.59	–	–	–	5.52	–	–	< 4.25
O=[N+]([O-])c1ccc(CNc2n[n+]([O-])c3ccccc3[n+]2[O-])cc1	–	5.11	4.29	6.25	5.51	6.10	5.85	5.85	–	5.30	6.10	–	5.22	5.13
[O-][n+]1nc(NCc2ccccc2)[n+]([O-])c2ccccc21	Active	5.09	2.53	3.68	5.72	5.66	5.60	5.60	Active	5.09	5.66	33	5.20	4.97
[O-][n+]1nc(Nc2ccccc2)[n+]([O-])c2ccccc21	–	4.82	–	–	5.62	–	5.54	–	–	–	5.85	–	–	4.77
Nc1n[n+]([O-])c2ccccc2[n+]1[O-] [TIRAPAZAMINE]	Active	4.72	2.31	3.43	5.28	5.34	5.15	5.15	Active	4.80	5.34	11	4.79	4.65
[O-][n+]1nc(NCCO)[n+]([O-])c2ccccc21	–	4.63	–	–	5.43	–	4.97	–	–	–	5.59	–	–	4.65
[O-][n+]1nc(NC2CCCCC2)[n+]([O-])c2ccccc21	–	5.02	–	–	5.59	–	5.60	–	–	–	5.89	–	–	4.98
[O-][n+]1nc(N2CCOCC2)[n+]([O-])c2ccccc21	–	< 4.02	–	–	< 4.33	–	< 4.22	–	–	–	< 4.79	–	–	< 4.02
[O-][n+]1nc(NC2CC2)[n+]([O-])c2ccccc21	–	4.88	–	–	5.18	–	5.44	–	–	–	5.72	–	–	4.80
